Measured values reported in ChEMBL document CHEMBL5325420, “Discovery of a spirocyclic 3-bromo-4,5-dihydroisoxazole covalent inhibitor of hGAPDH with antiproliferative activity against pancreatic cancer cells” (Eur J Med Chem, 2023).
Active and inactive are the calls of the source. The calls are words filed in the database; no cut-off is given here.

Columns and labels:
[1] = molecular target: Glyceraldehyde-3-phosphate dehydrogenase (Homo sapiens) (UniProt P04406); assay: Binding affinity to human recombinant his tagged GAPDH expressed in Escherichia coli assessed as absolute rate constant at 2 mM at pH 7 in presence of beta mercaptoethanol measured for 1 hr by HPLC method
[2] = molecular target: Glyceraldehyde-3-phosphate dehydrogenase (Homo sapiens) (UniProt P04406); assay: Covalent inhibition of human recombinant his tagged GAPDH expressed in Escherichia coli at 100 uM measured after 3 hrs by spectrophotometric analysis relative to control
In short: (§1)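 His-tagged hGAPDH from E. coli, 2 μM, preincubated at 25 °C with 10, 50 or 100 μM inhibitor for 30 min or 3 h in 10 mM TEA, 5 mM EDTA, 10 mM arsenate, pH 7.6. Residual activity of aliquots (enzyme 30–50 nM) measured with 1.5 mM NAD+, 100 μM DL-GAP, NADH at 340 nm, 25 °C. Relative to untreated enzyme; independent duplicates, mean ± SD.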

[3] = molecular target: Glyceraldehyde-3-phosphate dehydrogenase (Homo sapiens) (UniProt P04406); assay: Binding affinity to human recombinant his tagged GAPDH expressed in Escherichia coli assessed as pseudo first order reaction at 2 mM at pH 7 in presence of beta mercaptoethanol measured for 1 hr by HPLC method
[4] = molecular target: Glyceraldehyde-3-phosphate dehydrogenase (Homo sapiens) (UniProt P04406); assay: Binding affinity to human recombinant his tagged GAPDH expressed in Escherichia coli assessed as time constant at 200 uM measured after 1 min by spectrophotometric analysis
In short: (§2)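 Racker band loss. 100 μM His-tagged hGAPDH (expressed in E. coli) with 200 μM inhibitor in 10 mM TEA, 5 mM EDTA, 10 mM KH2PO4, pH 7.6. Absorbance at 340 nm followed until reaction completion; traces fitted to a kinetic equation.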

[5] = molecular target: Glyceraldehyde-3-phosphate dehydrogenase (Homo sapiens) (UniProt P04406); assay: Covalent inhibition of human recombinant his tagged GAPDH expressed in Escherichia coli assessed as residual activity at 100 uM measured after 3 hrs by spectrophotometric analysis; in short: as §1
[6] = molecular target: Glyceraldehyde-3-phosphate dehydrogenase (Homo sapiens) (UniProt P04406); assay: Binding affinity to human recombinant his tagged GAPDH expressed in Escherichia coli assessed elimination of racker band at measured after 30 hrs by spectrophotometric analysis; in short: as §2
[7] = molecular target: Glyceraldehyde-3-phosphate dehydrogenase (Homo sapiens) (UniProt P04406); assay: Binding affinity to human recombinant his tagged GAPDH expressed in Escherichia coli assessed as time constant at 200 uM measured after 30 hrs by spectrophotometric analysis; in short: as §2
[8] = molecular target: Glyceraldehyde-3-phosphate dehydrogenase (Homo sapiens) (UniProt P04406); assay: Covalent inhibition of human recombinant his tagged GAPDH expressed in Escherichia coli at 50 uM measured after 30 mins by spectrophotometric analysis relative to control; in short: as §1
PaCa-44 [9] = assay: Antiproliferative activity against human PaCa-44 cells assessed as reduction in cell growth at 100 uM incubated for 48 hrs by crystal violet staining based analysis; assay type: functional
In short: (§3)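 PDAC lines and normal fibroblasts in DMEM-Glutamax, 10% FBS, 50 μg/ml gentamicin, 37 °C, 5% CO2. Seeded 5×10^3 cells/well for PDAC lines and 8×10^3 cells/well for fibroblasts. After 24 h, treated 48 h with 1–100 μM from 100 mM DMSO stocks. Crystal Violet read at A595, normalized to untreated cells. Mean ± SD (n = 4).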

[10] = molecular target: Glyceraldehyde-3-phosphate dehydrogenase (Homo sapiens) (UniProt P04406); assay: Inhibition of human recombinant his tagged GAPDH expressed in Escherichia coli at 10 uM incubated for 48 hrs relative to control
In short: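 Recombinant hGAPDH, 2 μM, with 10 μM inhibitor for 48 h at 37 °C in TEA/EDTA buffer, pH 7.6. Residual activity measured by the arsenate/NAD+/GAP assay, NADH at 340 nm, 25 °C. Expressed versus untreated enzyme; independent duplicates, mean ± SD.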

[11] = molecular target: Glyceraldehyde-3-phosphate dehydrogenase (Homo sapiens) (UniProt P04406); assay: Inhibition of recombinant his tagged-GAPDH in human PANC-1 cells expressed in Escherichia coli at 100 uM relative to control
[12] = molecular target: Glyceraldehyde-3-phosphate dehydrogenase (Homo sapiens) (UniProt P04406); assay: Inhibition of recombinant his tagged-GAPDH in human PaCa-3 cells expressed in Escherichia coli at 100 uM relative to control
PaCa-3 = assay: Antiproliferative activity against human PaCa-3 cells assessed as reduction in cell growth at 1 to 100 uM incubated for 48 hrs by crystal violet staining based analysis; assay type: functional; conditions: dose 1-100 µM; in short: as §3
MIA PaCa-2 [13] = assay: Antiproliferative activity against human MIA PaCa-2 cells assessed as reduction in cell growth at 1 to 100 uM incubated for 48 hrs by crystal violet staining based analysis; assay type: functional; conditions: dose 1-100 µM; in short: as §3
PANC-1 [14] = assay: Antiproliferative activity in human PANC-1 cells habouring p53 mutant/R273H assessed as decrease in cell growth at 10 uM measured after 48 hrs by Crystal violet staining based analysis; assay type: functional
In short: (§4)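 PaCa-3 (wt p53) and mutant-p53 PDAC lines exposed 48 h to 5 or 10 μM. Growth by Crystal Violet staining, each line normalized to its own untreated control. Mean ± SD, n = 4.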

[15] = Antiproliferative activity in human PaCa-44 cells measured after 48 hrs by Crystal violet staining based analysis; assay type: functional, cell-based; conditions: PaCa-44, 48 h
In short: (§5)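 IC50 from Crystal Violet growth curves. Cells in DMEM-Glutamax with 10% FBS, seeded, then exposed after 24 h to 1–100 μM for 48 h. A595 normalized to untreated cells. Three independent experiments.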

MIA PaCa-2 [16] = assay: Antiproliferative activity in human MIA PaCa-2 cells habouring p53 mutant/R248W assessed as decrease in cell growth at 10 uM measured after 48 hrs by Crystal violet staining based analysis; assay type: functional; in short: as §4
PANC-1 [17] = assay: Antiproliferative activity in human PANC-1 cells measured after 48 hrs by Crystal violet staining based analysis; assay type: functional, cell-based; conditions: PANC-1, 48 h; in short: as §5
[18] = molecular target: Glyceraldehyde-3-phosphate dehydrogenase (Homo sapiens) (UniProt P04406); assay: Covalent inhibition of human recombinant his tagged GAPDH expressed in Escherichia coli at 10 uM measured after 30 mins by spectrophotometric analysis relative to control; in short: as §1
PaCa-44 [19] = assay: Antiproliferative activity against human PaCa-44 cells assessed as reduction in cell growth at 1 to 100 uM incubated for 48 hrs by crystal violet staining based analysis; assay type: functional; conditions: dose 1-100 µM; in short: as §3
[20] = Antiproliferative activity in human PaCa-3 cells habouring wild type p53 assessed as decrease in cell growth at 5 uM measured after 48 hrs by Crystal violet staining based analysis relative to control; assay type: functional; set-up: scale not given: the % may be the effect or the level left; in short: as §4
[21] = molecular target: Glyceraldehyde-3-phosphate dehydrogenase (Homo sapiens) (UniProt P04406); assay: Inhibition of recombinant his tagged-GAPDH in human PaCa-44 cells expressed in Escherichia coli at 100 uM relative to control
Fibroblast = assay: Antiproliferative activity against human Fibroblast assessed as reduction in cell growth at high concentration incubated for 48 hrs by crystal violet staining based analysis relative to control; assay type: functional; set-up: scale not given: the % may be the effect or the level left; in short: as §3
PaCa-44 [22] = assay: Antiproliferative activity in human PaCa-44 cells habouring p53 mutant/C176S assessed as decrease in cell growth at 10 uM measured after 48 hrs by Crystal violet staining based analysis; assay type: functional; in short: as §4
PANC-1 [23] = assay: Antiproliferative activity against human PANC-1 cells assessed as reduction in cell growth at 1 to 100 uM incubated for 48 hrs by crystal violet staining based analysis; assay type: functional; conditions: dose 1-100 µM; in short: as §3
[24] = Antiproliferative activity in human PaCa-3 cells measured after 48 hrs by Crystal violet staining based analysis; assay type: functional, cell-based; conditions: Paca3, 48 h; in short: as §5
[25] = molecular target: Glyceraldehyde-3-phosphate dehydrogenase (Homo sapiens) (UniProt P04406); assay: Binding affinity to human recombinant his tagged GAPDH expressed in Escherichia coli assessed elimination of racker band measured within 1 min by spectrophotometric analysis; in short: as §2
MIA PaCa-2 [26] = assay: Antiproliferative activity in human MIA PaCa-2 cells measured after 48 hrs by Crystal violet staining based analysis; assay type: functional, cell-based; conditions: MIA PaCa-2, 48 h; in short: as §5

Glyceraldehyde-3-phosphate dehydrogenase (Homo sapiens), sequence (P04406 2-335 limits assumed): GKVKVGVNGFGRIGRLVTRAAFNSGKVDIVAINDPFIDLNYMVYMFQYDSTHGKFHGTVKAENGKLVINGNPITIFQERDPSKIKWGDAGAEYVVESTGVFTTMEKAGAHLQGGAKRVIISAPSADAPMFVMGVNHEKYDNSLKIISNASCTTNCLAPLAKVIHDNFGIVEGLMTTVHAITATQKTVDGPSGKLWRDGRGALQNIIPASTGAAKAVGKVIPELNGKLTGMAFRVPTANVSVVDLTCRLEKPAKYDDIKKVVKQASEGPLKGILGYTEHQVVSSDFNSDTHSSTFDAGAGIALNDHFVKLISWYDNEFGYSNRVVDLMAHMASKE

Structure (SMILES): O=C(O)c1ccc(C2CC(Br)=NO2)cc1 (centres undefined)
- K [1]: 1.84 10^-6/M/s
- inhibition [2]: 40%
- K [3]: 1.11 10^-6/s

Structure (SMILES): CC(C)[C@H]1CC[C@@]2(CO2)[C@H]2C(=O)OCC(C(=O)O)=C[C@H]12
- K [4]: 0.701 min

Structure (SMILES): O=S(=O)(O)c1ccc(C2CC(Br)=NO2)cc1 (centres undefined)
- inhibition [2]: 20%

Structure (SMILES): C=CC(=O)N1CCC[C@@H](n2nc(-c3ccc(Oc4ccccc4)cc3)c3c(N)ncnc32)C1
- K [1]: 10.4 10^-4/M/s

Structure (SMILES): BrC1=NOC(c2ccc(-c3nnn[nH]3)cc2)C1 (centres undefined)
- inhibition [5]: inactive

Structure (SMILES): O=C(O)c1ccccc1C1CC(Br)=NO1 (centres undefined)
- inhibition [5]: inactive

Structure (SMILES): NS(=O)(=O)c1ccc(C2CC(Br)=NO2)cc1 (centres undefined)
- inhibition [5]: inactive

Structure (SMILES): O=C(O)c1ccc(C2CC(Br)=NO2)s1 (centres undefined)
- inhibition [2]: 20%

Structure (SMILES): O=C(O)c1cccc(C2CC(Br)=NO2)c1 (centres undefined)
- inhibition [2]: 20%

Structure (SMILES): BrC1=NOC(c2ccccc2)C1 (centres undefined)
- K [1]: 1.1 10^-4/M/s
- inhibition [6]: inactive
- inhibition [2]: 40%
- K [7]: 908 min
- K [3]: 6.62 10^-5/s

Structure (SMILES): O=C(O)c1ccc2c(c1)CCCC21CC(Br)=NO1 (centres undefined)
- inhibition [8]: 100%
- K [1]: < 1 10^-8/M/s
- inhibition [2]: 40%
- Activity (PaCa-44 [9]): Active
- inhibition [10]: 40%
- inhibition [11]: 30%
- K [3]: < 1 10^-8/s

Structure (SMILES): Oc1ccc(C2CC(Br)=NO2)cc1 (centres undefined)
- inhibition [2]: 40%

Structure (SMILES): BrC1=NOC(c2cccs2)C1 (centres undefined)
- inhibition [5]: inactive

Structure (SMILES): BrC1=NOC2(CCCc3ccccc32)C1 (centres undefined)
- K [4]: 0.2 min
- inhibition [12]: 100%
- Activity (PaCa-3): Active
- Activity (MIA PaCa-2 [13]): Active
- Activity (PANC-1 [14]): Active
- inhibition [8]: 100%
- IC50 [15]: 16.2 µM
- Activity (MIA PaCa-2 [16]): Active
- K [1]: 8.75 10^-6/M/s
- IC50 (PANC-1 [17]): 21.7 µM
- inhibition [18]: 100%
- Activity (PaCa-44 [19]): Active
- Activity [20]: 42%
- inhibition [2]: 40%
- inhibition [21]: 100%
- Activity (Fibroblast): 20%
- inhibition [10]: 100%
- Activity (PaCa-44 [22]): Active
- Activity (PANC-1 [23]): Active
- IC50 [24]: 4.69 µM
- inhibition [11]: 100%
- K [3]: 5.25 10^-6/s
- inhibition [25]: Active
- IC50 (MIA PaCa-2 [26]): 15.2 µM
